Measurements reported in PubChem BioAssay AID2170 (The Scripps Research Institute Molecular Screening Center, 2009).
In all, about 2,400 compounds went through this assay and about 660 (28%) were called active. Not all results are given here. Values without a mark were called inactive.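 Rule for the calls: active = mean inhibition over replicate wells above the hit cutoff set for the earlier primary screen (cut at about 29% in these data); inactive = the rest.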

Tested on: M18 aspartyl aminopeptidase (Plasmodium falciparum 3D7)
Assay: inhibition of P. falciparum M18 aminopeptidase – biochemical, QFRET, recombinant enzyme, triplicate, confirmation (AID 2170);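 note: 0% = median of test compound wells and 100% = 2 mM ZnCl2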
Details: recombinant PfM18AAP, H-Glu-NHMec fluorogenic cleavage; at 7.35 µM; hits give high values
Summary of the method: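 Material: recombinant P. falciparum M18 aspartyl aminopeptidase; Medium: Cobalt-containing Tris buffer with BSA; Also added: H-Glu-NHMec fluorogenic substrate; Compound: 7.35 µM single dose; Timing: Enzyme–compound pre-incubation 30 min, substrate reaction 90 min, both 25 °C; Detection: fluorescence 340/450 nm at 0 and 90 min; Controls: ZnCl2 inhibitor control; Replicates: triplicate wells per compound.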

Structure (SMILES)	inhibition
Cc1nc2nc[nH]n2c(=O)c1C/C=C/c1ccccc1	50.7% (active)
COc1cc(S(=O)(=O)Nc2ncn[nH]2)ccc1Cl	34.1% (active)
CNC(=O)c1c(NC(NC(=O)c2ccco2)C(=O)c2ccc(Cl)cc2)sc2c1CCCC2 (stereo not drawn)	-18.7%
Cc1c(CC(=O)N2CCN(C(=O)C3COc4ccccc4O3)CC2)c(=O)oc2c(O)c(O)ccc12 (stereo not drawn)	32.3% (active)
S=c1[nH]nc2c3c4c(sc3ncn12)CCCC4	-11.8%
Cc1cc2c(C)nc(N/N=C/c3ccccc3)nc2o1	-42.8%
CCN(CC)S(=O)(=O)c1cc([N+](=O)[O-])ccc1NNC(=O)Nc1ccccc1	25.9%
CC(C)(C)C(=O)OCc1nc(-c2ccc(O)c(O)c2)cs1	53.5% (active)
CCOc1ccc(-n2c(O)c(/C=N/Nc3nnc(C)c(=O)[nH]3)c3ccccc3c2=O)cc1	12.4%
O=C(Nc1cccc([N+](=O)[O-])c1)Nn1cnnc1	64.6% (active)
CC1(C)CC(=O)C/C(=N\NC(=O)c2cccs2)C1	3.68%
O=C(CSc1ncn[nH]1)Nc1nsc(-c2ccccc2)n1	14.9%
CC(=O)N(c1ccc2oc(=O)sc2c1)S(=O)(=O)c1ccc(C)cc1	-21.7%
O=S(=O)(c1ccc(NC(=S)NN=C(C2CC2)C2CC2)cc1)N1CCOCC1	14.8%
CCn1ccnc1CNC(=O)CC1C(=O)NCCN1Cc1ccc(F)cc1Cl (stereo not drawn)	-24.5%
Oc1c(C(c2ccco2)N2CCC3(CC2)OCCO3)sc2ncnn12 (stereo not drawn)	-4.87%
COc1ccc(OCc2nnc3n2N=C(c2ccccc2)C(CC(=O)O)S3)cc1 (stereo not drawn)	40.8% (active)
O=C(CO/N=C/c1ccccc1O)NNC(=O)c1ccccc1Cl	42.3% (active)
NC(=O)c1c(Nc2nc3c(F)cccc3s2)sc2c1CCCC2	-18.3%
Oc1ccc(-c2csc(Nc3cccnc3)n2)cc1	56.6% (active)
Cc1cc(/C=N/Nc2ccc([N+](=O)[O-])cn2)c(C)n1-c1cccc(C(=O)O)c1	-23.4%
COc1ccc(OCc2n[nH]c(=S)n2N)cc1	20.3%
NC(=O)C1CCN(C(=O)/C(=C/c2ccco2)NC(=O)c2ccccc2)CC1	-45.2%

Structure (SMILES)	inhibition
ONC(=Nc1ccccc1)c1ccccc1Cl	-2.39%
COc1cc(NC(=S)N2CCCC(C)C2)c(OC)cc1Cl (stereo not drawn)	-0.38%
CN(C)c1ccc(C(CC(=O)O)C(=O)O)cc1 (stereo not drawn)	-38.2%
CC(C)C1N=C2c3ccccc3N=C(SCC(=O)c3ccc(O)c(O)c3)N2C1=O (stereo not drawn)	39% (active)
CC/C(C)=N/Nc1nc2sc3c(c2c(=O)[nH]1)CC(C)(C)OC3	9.57%
Cc1nc2ccc(S(=O)(=O)NCC(=O)O)cc2s1	12.5%
O=C(Nc1ccccc1Cl)Nn1cnnc1	65.9% (active)
Oc1cccc(/C=N/Nc2ccc(Cl)nn2)c1O	20.8%
Oc1ccc(/C=N/NC2=NCCCCC2)c(O)c1	41.8% (active)
O=C(CC(n1cncn1)C(Cl)(Cl)Cl)c1ccc([N+](=O)[O-])cc1 (stereo not drawn)	-9.53%
O=C(Nn1cnnc1)c1cc(Cl)ccc1Cl	55.1% (active)
Cc1ccc2nc(-c3cccc(Br)c3)cc(C(=O)Nn3cnnc3)c2c1	63.4% (active)
Oc1ccc(/C=N/Nc2ccc(C(F)(F)F)cn2)cc1O	6.58%
Cc1ccc(NC(=O)c2c(NC(=O)CCC(=O)O)sc3c2CCCCC3)cc1	-30.8%
CCN1/C(=C/C(=S)Nc2ccccc2)Sc2ccccc21	0.1%
Cc1cc(-c2ccc(/C=N/n3cnnc3)o2)c([N+](=O)[O-])cc1C	0.8%
COc1cc(Br)cc(/C=N/c2ncn[nH]2)c1O	62.9% (active)
Cc1ccc(Cl)cc1-c1ccc(/C=N/n2cnnc2)o1	-18.6%
CCOCCCNC(=O)c1ccc(CS(=O)(=O)c2cccc(C(F)(F)F)c2)o1	-29.5%
COc1ccc(N/C=C(\C2OC(=O)c3ccccc32)[N+](=O)[O-])cc1 (stereo not drawn)	-36.7%
O=C(CN1CCN(c2ccc(O)cc2)CC1)Nc1ccc(-c2ccccc2)cc1	-14.9%
CCCc1nc2ccccc2c(=O)n1/N=C/c1ccc(O)c(O)c1	28.4% (active)
COc1ccc2c(c1)C(C)=CC(C)(C)N2C(=O)Nc1ccccc1	-22.9%

Structure (SMILES)	inhibition
O=C(CN1CCN(S(=O)(=O)c2cc(Cl)ccc2Cl)CC1)c1ccc(O)c(O)c1	31.5% (active)
CC(C)(C)NC(=O)C(c1ccncc1)N(C(=O)CNC(=O)c1ccco1)c1ccc2c(c1)OCO2 (stereo not drawn)	-44.5%
Cc1cccc(NC(=O)c2sc3nc(N4CCOCC4)c4c(c3c2N)CCCC4)c1	3.82%
CC(OC(=O)c1ccc2noc(-c3ccccc3)c2c1)C(N)=O (stereo not drawn)	-28.2%
O=[N+]([O-])c1ccc(N2CCN(c3ccc(O)cc3)CC2)c(Cl)c1	-3.08%
Cc1ccc(-c2ccc(/C=C(\C#N)C(N)=S)o2)c([N+](=O)[O-])c1	-32.7%
OCCN1CCN(C(=S)c2ccc(-c3ccccc3)cc2)CC1	14.5%
CC(C)(C)c1nnc(N/N=C/c2ccc(O)cc2)n(N)c1=O	-22.7%
CSc1n[nH]c(=S)n1N	-12.7%
Cc1ccc(-c2noc(CC(c3ccccc3)c3ccccc3)n2)cc1	-39.5%
CCOc1ccc(C2C3=C(CCCC3=O)N(CC(=O)O)C3=C2C(=O)CCC3)cc1	-43.7%
c1ccc(-c2ccc3c(c2)NC(C2Nc4cc(-c5ccccc5)ccc4O2)O3)cc1 (stereo not drawn)	-52.4%
Cc1cc(C)nc(NNC2=CC(=O)CC(C)(C)C2)n1	44.3% (active)
O=C(CSC(=S)N1CCOCC1)c1cc(Br)cc(Br)c1O	-45.7%
c1ccc2c(c1)OCC(c1nn3cnnc3s1)O2 (stereo not drawn)	-28.2%
CC(C)c1ccc(NC(=S)NNc2ccc(Cl)c(C(=O)O)c2)cc1	-43.7%
COc1cc(/C=C2/C(=O)NN(c3cccc(Cl)c3)C2=O)cc(Br)c1O	12.9%
CC(/C=C/C1(O)C(C)CC(=O)CC1(C)C)OC1OC(CO)C(O)C(O)C1O (stereo not drawn)	11.3%
Cc1csc(NC(=O)NC2(C(F)(F)F)Oc3ccccc3O2)n1	68.6% (active)
CC1CCN(C(=O)c2ccc3c(c2)NC(=O)CN3)CC1	-7.91%
O=C(CSc1ncn[nH]1)Nc1ccnc2ccccc12	8.46%
S=c1[nH]c(-c2cccs2)cn1-c1ccccc1	39.1% (active)
c1ccc2sc(NN=C3CCCC3)nc2c1	-44.4%

Structure (SMILES)	inhibition
Cc1ccnc(-n2sc3ccccc3c2=O)n1	28.8% (active)
Cc1nccn1CC(=O)N/N=C/c1ccc(O)c(O)c1	58.4% (active)
N#CCC(=O)N/N=C/c1ccc(SCC(=O)Nc2ccccc2)o1	-37.9%
CCN(CC)c1ccc(NC(=O)CCc2nnc3ccc(N4CCCCC4)nn23)c(C)c1	-12.9%
CNC(=S)NNC(=O)c1ccc(N(C)C)cc1	12.2%
Cn1c(=O)[nH]c(=O)c2c1[nH]c(=S)n2Cc1ccccc1	6.35%
O=c1nc(N/N=C/c2ccco2)cn[nH]1	18.9%
COc1cc(/C=N\Nc2ccc([N+](=O)[O-])cn2)ccc1OCC(=O)O	-18%
CCn1c(CNS(=O)(=O)c2ccc(Cl)cc2)n[nH]c1=S	-0.52%
Cc1cc([N+](=O)[O-])c(-c2ccc(/C=N/n3cnnc3)o2)cc1Cl	10.6%
COc1ccc(/C=N/Nc2nc3ccccc3o2)cc1OC	-38.4%
COc1ccc(OC)c(Nc2nc(-c3ccc(O)c(O)c3)cs2)c1	42.4% (active)
CCOC(=O)NNc1cc(C(F)(F)F)ccn1	28.2% (active)
COc1ccccc1-c1nnc(SCC(=O)Nc2cc(C)on2)o1	-49.2%
CCN(CC)c1ccc(/C=N/Nc2nc(C)cc(C)n2)c(O)c1	16.4%
Oc1ccc(N2CCN(C(=S)NCc3ccccc3)CC2)cc1	-12.9%
COc1c(O)ccc2c1CN1CCc3cc4c(cc3C1C2)OCO4 (stereo not drawn)	9.45%
CCN(CC)c1ccc2oc(=O)c(C)nc2c1	27.1%
Cn1c(SCC(=O)N/N=C/c2ccc(O)c(O)c2)nc2ccccc21	50.9% (active)
O=C1CCCCN1CCCC(=O)N1CCCC(Nc2ccc(F)cc2)C1 (stereo not drawn)	-33.7%
Cc1ccsc1/C=N/Nc1ccc(Cl)nn1	-14.8%
O=C(Cn1c[n+](CC(=O)c2ccc([N+](=O)[O-])cc2)cn1)c1ccc([N+](=O)[O-])cc1	14%
CCOc1cccc(/C=N/NC(=S)NCCN2CCOCC2)c1O	16.9%

Structure (SMILES)	inhibition
CC(=O)c1ccc(NC(=O)CCc2nnc3ccc(NCc4ccco4)nn23)cc1	-28.5%
O=C(CSc1ncn[nH]1)Nc1nc(-c2cccc([N+](=O)[O-])c2)cs1	36.5% (active)
Cc1ccc(S(=O)(=O)N/N=C\c2cc3c(cc2[N+](=O)[O-])OCO3)cc1	-7.72%
Cc1onc(-c2ccccc2)c1C(=O)NNC(=S)NC(=O)c1ccc(F)cc1	-38.8%
Cc1cc(C)nc(Nc2ncn[nH]2)n1	71.7% (active)
O=C(NNC(=O)c1ccco1)Nc1ccccc1	17.1%
O=C(O)c1cccc(NC(=S)N/N=C/c2c[nH]c3ccccc23)c1	3.61%
O=C(N/N=C/c1ccc(O)c(O)c1)C1c2ccccc2Oc2ccccc21	37.3% (active)
NC(=S)N/N=C/c1coc2cc(Cl)ccc2c1=O	-23.6%
O=C(COc1ccc([N+](=O)[O-])cc1Cl)Nn1cnnc1	36.8% (active)
ClC1(Cl)CC1CSc1ncn[nH]1 (stereo not drawn)	11.5%
COc1cc(/C=N/NC(=S)Nc2cccnc2)cc(OC)c1O	35.5% (active)
Cc1nnc(SCC(=O)Nn2cnnc2)s1	29.1% (active)
Cc1ccc(C)c(NC(=O)NNC(=O)c2ccc3ccccc3c2O)c1	4.3%
O=C(Oc1ccc(Br)cc1C(=S)N1CCOCC1)c1cccc([N+](=O)[O-])c1	-27.5%
Cc1cc2nc3c(=O)n(Cc4ccccc4)c(=O)[nH]c3nc2cc1N	7.01%
O=C(O)CCn1c(O)c(C=C2N=c3ccccc3=N2)sc1=S	-42.5%
NC(=O)c1c(NC(=O)CSc2nnc(-c3ccco3)n2N)sc2c1CCCC2	-70.9%
COc1cccc2cc(-c3cc(=O)oc4cc(C)c(O)cc34)oc12	-27.8%
COc1cc(/C=N/Nc2nn3cnnc3c3ccccc23)cc(OC)c1OC	-33.8%
Cn1sc(=O)c2cc(S(=O)(=O)NC3CC3)ccc21	-11.8%
